Assay outcomes: PubChem BioAssay, Johns Hopkins Ion Channel Center
The list is not random: actives were taken first. Their share in the collection is about 3.7%.
KCNK3 inh – human KCNK3 channel inhibition, primary screen; CHO-KCNK3 thallium flux, FluxOR fluorescence; active compounds read low; B-score at 10 µM; actives 0.84% (n = 340,000); AID 602410;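 active = B-score under library mean minus 4 SD, starting fluorescence ratio at most library mean plus 5 SD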;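 note: more negative B-score means stronger inhibition of thallium flux through KCNK3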
KCNQ1 pot – potentiators or activators of human KCNQ1 potassium channel. actives 0.35% (n = 310,000). CHO-K1 KCNQ1, thallium flux FluxOR fluorescence; active compounds read high. P51787. B-score at 10 µM;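 active = fluorescence ratio B-score, a plate-corrected score, at least three library SD, with initial intensity B-score within 5 SD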
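Assay system: CHO-K1 cells stably expressing KCNQ1; Medium: assay buffer with matched DMSO; Also added: K+/Tl+ depolarizing stimulus; Dosing: single dose; Timing: dye 90 min, compound 20 min, room temperature; Measured by: kinetic FluxOR thallium fluorescence, 10-s 1-Hz baseline, 110-s post-stimulus read; Read-out: peak-minus-minimum fluorescence over initial fluorescence, negative-control normalized, B-scored.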
KCNQ1 inh – inhibitors of human KCNQ1 potassium channel | P51787 | CHO-K1 KCNQ1, FluxOR thallium flux fluorescence; active compounds read high | B-score at 10 µM | actives 1.3% (n = 310,000);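 active = compounds whose thallium flux B-score, printed positive for inhibition, exceeds three library SD while starting fluorescence stays within three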;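 note: channel opened by potassium depolarization with thallium stimulus after 20 min compound exposure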
KCNK9 inh – blocks the human KCNK9 two-pore domain potassium channel | actives 1.2% (n = 310,000) | Q9NPC2 | B-score at 10 µM | HEK293 KCNK9, FluxOR thallium flux fluorescence; active compounds read low;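 active = ratio B-score over 3 SD below the library mean, with starting fluorescence within 5 SD of its mean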;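 note: negative B-score means less thallium flux so channel inhibition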
Kir21 inh – Kir2.1 (mouse) channel inhibition; actives 0.85% (n = 310,000); P35561; B-score at 10 µM; HEK293-Kir2.1, FluxOR thallium flux fluorescence; active compounds read low;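 active = fluorescence ratio B-score at or below minus 3 SD of library scores, with starting-brightness B-score within 2 SD, cut at about -4.2 in these data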;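 note: channel flux triggered by added potassium and thallium sulfate stimulus; B-score of peak minus minimum fluorescence over baseline after thallium stimulus; more negative B-score means stronger Kir2.1 block with less thallium influx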
hERG protect – shields human hERG channel from block by proarrhythmic agents; Q12809; CHO-hERG, FluxOR thallium flux, dofetilide IC70 present; activation (rescue from dofetilide block), less the hit threshold, % at 10 µM; actives 0.51% (n = 310,000);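 active = activation above the mean of controls blocked by dofetilide plus 5 SD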;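 note: thallium influx through hERG after potassium depolarization seen as dye fluorescence rise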
KCNQ1 block val – confirmation of human KCNQ1 potassium channel inhibitors. shares compounds with KCNQ1 inh. KCNQ1 cell line, FluxOR thallium flux fluorescence. inhibition, % at 10 µM. actives 93% (n = 1,600). AID 588353;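 active = primary screen active, with duplicate mean exceeding buffer control mean plus 3 SD of buffer wells, cut at about 28% in these data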;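 note: 0% = buffer control ratio and 100% = XE991 inhibitor control ratio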
CHO KCNQ1 ctr – KCNQ1 inhibitor counter-screen hit in parental CHO cells. actives 21% (n = 1,600). fluorescence ratio (Tl flux) at 10 µM. parental CHO-K1, FluxOR thallium flux fluorescence ratio; active compounds read low; zero means no signal rise above baseline. shares compounds with KCNQ1 inh;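 active = mean of duplicate thallium-flux fluorescence ratios in parental host cells more than 5 SD below the buffer control mean, cut at about 0.38 in these data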;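 note: ratio is peak minus minimum fluorescence divided by baseline fluorescence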
KCNQ1 ephys val – human KCNQ1 inhibition validated by electrophysiology; shares compounds with KCNQ1 inh; KCNQ1-CHO cells, automated patch clamp current; calls only at 10 µM; actives 20% (n = 490);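 active = KCNQ1 current drop exceeding 3 SD of negative control wells, seen in both duplicate runs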;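 note: steady state current during a 2 s step from -80 to +40 mV; negative values mean current inhibition and positive values mean potentiation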
KCNQ2 inh – KCNQ1 inhibitor that also blocks rat KCNQ2 channel; actives 71% (n = 1,600); AID 651746; shares compounds with KCNQ1 inh; KCNQ2 cells, FluxOR thallium flux fluorescence; inhibition, % at 10 µM;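 active = mean percent inhibition of the KCNQ2 thallium signal more than 5 SD above the buffer-only control wells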;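 note: KCNQ2 expressed in CHO cells; 0% = buffer control wells and 100% = XE-991 inhibitor control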
Target sequence (O88943 whole entry, looked up): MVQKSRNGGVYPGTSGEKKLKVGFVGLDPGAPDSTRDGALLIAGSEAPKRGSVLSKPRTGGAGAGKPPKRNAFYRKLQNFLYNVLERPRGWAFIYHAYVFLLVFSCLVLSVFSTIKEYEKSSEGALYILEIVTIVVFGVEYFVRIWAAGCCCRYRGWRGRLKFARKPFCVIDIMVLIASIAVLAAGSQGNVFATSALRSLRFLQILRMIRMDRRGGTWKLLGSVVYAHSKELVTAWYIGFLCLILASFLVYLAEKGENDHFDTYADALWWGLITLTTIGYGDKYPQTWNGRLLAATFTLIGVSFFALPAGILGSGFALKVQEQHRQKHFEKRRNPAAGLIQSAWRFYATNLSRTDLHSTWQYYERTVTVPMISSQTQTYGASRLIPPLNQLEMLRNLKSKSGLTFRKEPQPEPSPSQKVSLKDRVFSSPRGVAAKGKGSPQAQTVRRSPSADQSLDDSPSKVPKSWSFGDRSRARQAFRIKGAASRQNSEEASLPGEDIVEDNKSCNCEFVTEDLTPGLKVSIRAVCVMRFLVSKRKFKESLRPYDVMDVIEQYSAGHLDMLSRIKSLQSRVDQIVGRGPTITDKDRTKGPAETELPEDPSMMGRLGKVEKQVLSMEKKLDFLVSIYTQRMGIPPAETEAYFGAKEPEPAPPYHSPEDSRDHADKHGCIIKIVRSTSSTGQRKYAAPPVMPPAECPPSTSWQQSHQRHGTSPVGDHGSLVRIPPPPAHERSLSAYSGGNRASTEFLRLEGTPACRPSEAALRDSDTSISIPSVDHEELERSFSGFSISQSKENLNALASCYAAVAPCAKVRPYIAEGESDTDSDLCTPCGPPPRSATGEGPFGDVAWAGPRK
KCNQ1 KCNE1 spec – selectivity of KCNQ1 inhibitors: inhibition of human KCNQ1/KCNE1 channel; shares compounds with KCNQ1 inh; KCNQ1/KCNE1 cells, FluxOR thallium flux fluorescence; inhibition, % at 10 µM; actives 77% (n = 1,600); AID 652147;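 active = mean percent inhibition of duplicate wells above the buffer-only control mean plus 3 SD of those controls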;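 note: 0% = buffer only wells and 100% = XE-991 inhibitor control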
KCNK9 inh conf – human KCNK9 inhibitor confirmation. inhibition, % at 10 µM. AID 492992. actives 43% (n = 4,900). HEK293 KCNK9 cells, FluxOR thallium flux fluorescence. shares compounds with KCNK9 inh;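 active = thallium signal inhibited by more than 5 SD of the compound-free buffer control wells, on both duplicate plates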;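 note: 0% = assay buffer control wells without compound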
Kir21 sel – selectivity of KCNK9 modulators against mouse Kir2.1; Kir2.1 cells, FluxOR thallium flux fluorescence; inhibition, % at 10 µM; shares compounds with KCNK9 inh; AID 492993; actives 4% (n = 4,900);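 active = thallium signal drop more than 5 SD beyond the mean of the no-compound control wells, seen in both duplicate plates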;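 note: signal is fluorescence rise after thallium addition divided by baseline fluorescence; plate controls were assay buffer only for no effect and full block by chlorpromazine control for full effect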
HEK293 Tl ctr – second check of KCNK9 modulator effects in non-induced HEK293 cells; shares compounds with KCNK9 inh; FluxOR thallium flux; inhibition, % at 10 µM; actives 40% (n = 4,900);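 active = thallium signal drop beyond 5 SD of the untreated control mean, on both duplicate plates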;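 note: plate controls were buffer only IC0 wells for no effect and SID17386958 at its maximal inhibitory level for full effect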
Active calls of the source: *; i = inactive; . = no result given; + = active, no number.

SMILES	KCNK3 inh	KCNQ1 pot	KCNQ1 inh	KCNK9 inh	Kir21 inh	hERG protect	KCNQ1 block val	CHO KCNQ1 ctr	KCNQ1 ephys val	KCNQ2 inh	KCNQ1 KCNE1 spec	KCNK9 inh conf	Kir21 sel	HEK293 Tl ctr
COc1ccc(-c2cnnn2-c2ccc([N+](=O)[O-])cc2)cc1	i	i	i	i	0.05	-6.5	.	.	.	.	.	.	.	.
CCCc1nc(SCC(=O)N2CCC(Cc3ccccc3)CC2)c2c(=O)n(C)c(=O)n(C)c2n1	i	i	6*	i	-0.4	-33.7	97.5*	0.41	.	i	i	i	i	i
Cc1nn(C(C)C(=O)NCCCN2CCCCCC2)c(=O)c2cc3sccc3n12 (centres undefined)	i	i	i	i	0.09	-5.3	.	.	.	.	.	.	.	.
Cc1cccc2c1cnn2C(=O)CCC(=O)N1CC(C)CC(C)C1 (centres undefined)	i	i	11*	i	0.39	-13.0	25.0*	0.475	.	72.0%*	i	i	i	i
CC(NC(=S)NC(=O)c1cccs1)c1ccccc1 (centres undefined)	i	.	.	.	.	.	.	.	.	.	.	.	.	.
CCOC(=O)c1sc2nc(CC(=O)OC)nc(N3CCN(c4ccccn4)CC3)c2c1C	i	i	8*	i	0.53	-7.9	112.0*	0.407	i	109.7%*	140.0%*	i	i	i
O=[N+]([O-])c1ccc(Sc2cccc[n+]2[O-])c2nonc12	-13.7*	i	18*	-15.7*	-6.34*	-52.3	140.0*	0.26*	.	i	+	74.5%*	66.0%*	78.0%*
CC(=NO)c1ccc2c(c1)C(=NO)c1ccccc1-2	i	.	.	.	.	.	.	.	.	.	.	.	.	.
CC(C)Oc1ccc(C(=O)/C(=C\c2cccs2)c2nc3ccccc3o2)cc1	i	i	i	i	0.81	-12.0	.	.	.	.	.	i	i	i
Oc1c(Br)cc(Br)c(/C=N/n2c(-c3ccccc3)n[nH]c2=S)c1Br	i	i	7*	i	1.78	-5.6	83.0*	0.448	.	i	i	i	i	i
O=C(CCC1CCCCC1)Nc1nnc(C(F)(F)F)s1	i	i	6*	i	-0.21	-0.1	63.5*	0.539	.	i	33.5%*	.	.	.
COc1cc(OC)cc(C(=O)NNC(=O)c2ccc(S(=O)(=O)N3CC(C)OC(C)C3)cc2)c1 (centres undefined)	i	i	i	i	0.04	-8.6	.	.	.	.	.	.	.	.
Cc1cc(Cl)ccc1OC(C)C(=O)Nc1ccccc1N1CCOCC1 (centres undefined)	i	i	6*	-9.3*	0.76	-4.6	87.5*	0.316*	.	101.3%*	139.5%*	38.5%*	44.0%*	46.0%*
O=C(c1ccc(Cl)c(Cl)c1)N(Cc1ccco1)c1ccc(O)cc1	i	i	7*	-11.3*	-4.27*	-13.2	84.0*	0.401	.	106.3%*	117.5%*	39.5%*	31.5%*	41.5%*
CN(C(=O)c1ccc(NC(=O)Cc2ccc(NC(=O)C3CCN(S(=O)(=O)c4cccc([N+](=O)[O-])c4)CC3)cc2)cc1)C1CCCC1	i	.	.	.	.	.	.	.	.	.	.	.	.	.
O=C(CSC1=NS(=O)(=O)c2ccccc21)Nc1ccccc1	i	i	7*	i	-0.22	-23.7	78.5*	0.4	.	85.3%*	122.0%*	.	.	.
Cc1ccc(C(=O)OCc2ccc3c(c2)OCO3)cc1S(=O)(=O)N1CCCCC1	i	i	7*	-13.1*	-0.18	-8.4	74.5*	0.413	.	84.7%*	77.5%*	41.0%*	i	36.5%*
CCOC(=O)c1c(NC(=O)CSc2nnc(Cc3ccccc3)o2)sc(C)c1C	i	i	i	i	-1.74	-5.8	.	.	.	.	.	i	i	i
CCCCOc1ccc(CSCCN)cc1Cl	i	i	6*	i	-3.77	-14.3	68.0*	0.437	.	i	103.0%*	.	.	.
CCOC(=O)c1c(C)n(C)c2ccc(O)c(CN3CCN(C)CC3)c12	i	i	i	i	-0.52	-7.2	.	.	.	.	.	.	.	.
Cc1nn(CCc2nn[nH]n2)c2nc(-c3ccc(Br)cc3)cc(C(F)(F)F)c12	i	i	8*	i	1.07	-5.9	76.0*	0.379*	.	101.3%*	59.0%*	i	i	i
CCCCn1c(/N=C/c2ccc(N(C)C)cc2)nc2ccccc21	-11.3*	i	11*	-12.1*	-0.31	-9.4	170.5*	0.302*	.	135.0%*	94.0%*	29.5%*	i	55.0%*
Oc1ccc(Br)cc1/C=N/n1c(-c2ccccc2)n[nH]c1=S	i	i	i	i	1.22	-11.6	.	.	.	.	.	.	.	.
CCN(CC(=O)Nc1ccccc1OC)CC(=O)Nc1ccccc1-c1ccccc1	i	i	i	i	0.19	-6.3	.	.	.	.	.	.	.	.
O=C(Nc1ccc(Cl)c(Cl)c1)Nc1ccccc1NS(=O)(=O)c1cccs1	i	i	18*	-12.9*	-0.13	-29.3	113.5*	0.434	i	77.3%*	43.0%*	44.5%*	i	i
CCc1ccc(NC(=O)c2ccc(C3SCC(=O)N3CCc3ccccc3)cc2)cc1 (centres undefined)	i	i	i	i	0.28	-12.6	.	.	.	.	.	i	i	i
